Measurements as given in ChEMBL document CHEMBL4130370, “Discovery of 5,6-diaryl-1,2,4-triazines hybrids as potential apoptosis inducers” (Eur J Med Chem, 2017).
One block for each compound: values may come before it. Calls of active or inactive are those of the source. The rule behind the calls is not given here.

Assays:
ECa-109 cell line = assay: Antiproliferative activity against human EC109 cells after 48 hrs by MTT assay; format: functional, cell-based; conditions: ECa-109, 48 h
Procedure, shortened: (§1)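 Cells exposed to compounds for 48 h, then read by MTT. IC50 is the concentration giving 50% inhibition of tumour cell proliferation, taken from dose-response curves. Values are means±SD of three independent experiments. 5-FU was the reference drug.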

PC-3 = assay: Antiproliferative activity against human PC3 cells after 48 hrs by MTT assay; format: functional, cell-based; conditions: PC-3, 48 h; procedure, shortened: as §1
MGC-803 [1] = assay: Antiproliferative activity against human MGC803 cells after 48 hrs by MTT assay; format: functional, cell-based; conditions: MGC-803, 48 h; procedure, shortened: as §1
MGC-803 [2] = assay: Cell cycle arrest in human MGC803 cells assessed as accumulation at G2/M phase after 48 hrs by propidium iodide-staining based flow cytometry; format: functional
Procedure, shortened: (§2)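 MGC-803 cells treated at 0, 6 or 8 µM for 48 h. Cells then fixed, stained with propidium iodide and analysed by flow cytometry for cell-cycle phase distribution.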

MGC-803 [3] = assay: Induction of apoptosis in human MGC803 cells assessed as necrotic cells at 6 uM after 48 hrs Annexin V-FITC/propidium iodide based flow cytometry (0.1%); format: functional
Procedure, shortened: (§3)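 MGC-803 cells treated at 0, 6, 8 or 10 µM for 48 h. Cells then double-stained with Annexin V-FITC and propidium iodide and analysed by biparametric flow cytometry.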

MGC-803 [4] = assay: Cell cycle arrest in human MGC803 cells assessed as accumulation at G2/M phase at 6 uM after 48 hrs by propidium iodide-staining based flow cytometry (19.75%); format: functional; procedure, shortened: as §2
MGC-803 [5] = assay: Induction of apoptosis in human MGC803 cells assessed as increase in cleaved caspase-3 expression after 48 hrs by Western blot analysis; format: functional, cell-based
Procedure, shortened: (§4)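 MGC-803 cells treated at 0, 6, 8 or 10 µM for 48 h, then Western blotted. Band levels analysed statistically against control. Results representative of three independent experiments.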

MGC-803 [6] = assay: Induction of mitochondrial membrane potential loss in human MGC803 cells assessed as collapse of the mitochondrial membrane potential at 6 uM after 48 hrs by JC-1 staining based flow cytometry (reference value: 4.1%); format: functional
Procedure, shortened: (§5)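 MGC-803 cells treated with vehicle or 6, 8 or 10 µM for 48 h. Mitochondrial membrane potential measured by JC-1 dye retention on flow cytometry.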

MGC-803 [7] = assay: Induction of apoptosis in human MGC803 cells assessed as decrease in Bcl-xl expression up to 10 uM after 48 hrs by Western blot analysis; format: functional, cell-based
MGC-803 [8] = assay: Induction of apoptosis in human MGC803 cells assessed as nuclear condensation at 6 to 10 uM after 48 hrs by Hoechst 33258-staining based fluorescent microscopy; format: functional, cell-based
Procedure, shortened: (§6)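 MGC-803 cells incubated at the indicated concentrations for 48 h. Nuclei then stained (legend says DAPI; methods say Hoechst 33258) and viewed by fluorescence microscopy at ×400.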

MGC-803 [9] = assay: Induction of mitochondrial membrane potential loss in human MGC803 cells after 48 hrs by JC-1 staining based flow cytometry; format: functional, cell-based; procedure, shortened: as §5
MGC-803 [10] = assay: Induction of apoptosis in human MGC803 cells assessed as late apoptotic cells at 8 uM after 48 hrs Annexin V-FITC/propidium iodide based flow cytometry (1%); format: functional; procedure, shortened: as §3
MGC-803 [11] = assay: Induction of morphological changes in human MGC803 cells assessed as formation of cell debris at 6 to 10 uM after 48 hrs by inverted microscopic analysis; format: functional, cell-based
Procedure, shortened: (§7)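 MGC-803 cells incubated at 0, 6, 8 or 10 µM for 48 h. Morphology then recorded under an inverted microscope at ×400.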

MGC-803 [12] = assay: Cell cycle arrest in human MGC803 cells assessed as accumulation at G1 phase at 8 uM after 48 hrs by propidium iodide-staining based flow cytometry (50.18%); format: functional; procedure, shortened: as §2
MGC-803 [13] = assay: Cell cycle arrest in human MGC803 cells assessed as accumulation at G1 phase at 6 uM after 48 hrs by propidium iodide-staining based flow cytometry (50.18%); format: functional; procedure, shortened: as §2
MGC-803 [14] = assay: Induction of apoptosis in human MGC803 cells assessed as viable cells at 6 uM after 48 hrs Annexin V-FITC/propidium iodide based flow cytometry (96.5%); format: functional; conditions: MGC-803, 48 h, read-out: Activity; procedure, shortened: as §3
GES1 = assay: Cytotoxicity against human GES-1 cells after 48 hrs by MTT assay; format: cell-based; conditions: GES1, 48 h
MGC-803 [15] = assay: Induction of apoptosis in human MGC803 cells assessed as necrotic cells at 8 uM after 48 hrs Annexin V-FITC/propidium iodide based flow cytometry (0.1%); format: functional; procedure, shortened: as §3
MGC-803 [16] = assay: Induction of apoptosis in human MGC803 cells assessed as early apoptotic cells at 8 uM after 48 hrs Annexin V-FITC/propidium iodide based flow cytometry (2.3%); format: functional; procedure, shortened: as §3
MGC-803 [17] = assay: Induction of apoptosis in human MGC803 cells assessed as early apoptotic cells at 10 uM after 48 hrs Annexin V-FITC/propidium iodide based flow cytometry (2.3%); format: functional; procedure, shortened: as §3
MGC-803 [18] = assay: Cell cycle arrest in human MGC803 cells assessed as accumulation at G2/M phase at 8 uM after 48 hrs by propidium iodide-staining based flow cytometry (19.75%); format: functional; procedure, shortened: as §2
MGC-803 [19] = assay: Induction of apoptosis in human MGC803 cells assessed as increase in Bax expression after 48 hrs by Western blot analysis; format: functional, cell-based; procedure, shortened: as §4
MGC-803 [20] = assay: Induction of apoptosis in human MGC803 cells assessed as decrease in Bcl2 expression up to 10 uM after 48 hrs by Western blot analysis; format: functional, cell-based
MGC-803 [21] = assay: Induction of apoptosis in human MGC803 cells assessed as early apoptotic cells at 6 uM after 48 hrs Annexin V-FITC/propidium iodide based flow cytometry (2.3%); format: functional; procedure, shortened: as §3
MGC-803 [22] = assay: Induction of morphological changes in human MGC803 cells assessed as rounding up of cells at 6 to 10 uM after 48 hrs by inverted microscopic analysis; format: functional, cell-based; procedure, shortened: as §7
MGC-803 [23] = assay: Induction of apoptosis in human MGC803 cells after 48 hrs Annexin V-FITC/propidium iodide based flow cytometry; format: functional, cell-based; procedure, shortened: as §3
MGC-803 [24] = assay: Induction of apoptosis in human MGC803 cells assessed as necrotic cells at 10 uM after 48 hrs Annexin V-FITC/propidium iodide based flow cytometry (0.1%); format: functional; procedure, shortened: as §3
MGC-803 [25] = assay: Induction of apoptosis in human MGC803 cells assessed as viable cells at 8 uM after 48 hrs Annexin V-FITC/propidium iodide based flow cytometry (96.5%); format: functional; conditions: MGC-803, 48 h, read-out: Activity; procedure, shortened: as §3
MGC-803 [26] = assay: Induction of apoptosis in human MGC803 cells assessed as increase in cleaved PARP expression after 48 hrs by Western blot analysis; format: functional, cell-based; procedure, shortened: as §4
MGC-803 [27] = assay: Induction of apoptosis in human MGC803 cells assessed as viable cells at 10 uM after 48 hrs Annexin V-FITC/propidium iodide based flow cytometry (96.5%); format: functional; conditions: MGC-803, 48 h, read-out: Activity; procedure, shortened: as §3
MGC-803 [28] = assay: Induction of apoptosis in human MGC803 cells assessed as nuclear fragmentation at 6 to 10 uM after 48 hrs by Hoechst 33258-staining based fluorescent microscopy; format: functional, cell-based; procedure, shortened: as §6
MGC-803 [29] = assay: Cell cycle arrest in human MGC803 cells assessed as accumulation at S phase at 6 uM after 48 hrs by propidium iodide-staining based flow cytometry (25.56%); format: functional; procedure, shortened: as §2
MGC-803 [30] = assay: Induction of apoptosis in human MGC803 cells assessed as chromatin condensation at 6 to 10 uM after 48 hrs by Hoechst 33258-staining based fluorescent microscopy; format: functional, cell-based; procedure, shortened: as §6
MGC-803 [31] = assay: Inhibition of colony formation in human MGC803 cells up to 8 uM after 7 days; format: functional, cell-based
Procedure, shortened: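 MGC-803 cells treated at various concentrations for about a week. Colonies then imaged and compared with untreated control.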

MGC-803 [32] = assay: Induction of apoptosis in human MGC803 cells assessed as increase in cleaved caspase-9 expression after 48 hrs by Western blot analysis; format: functional, cell-based; procedure, shortened: as §4
MGC-803 [33] = assay: Induction of apoptosis in human MGC803 cells assessed as late apoptotic cells at 10 uM after 48 hrs Annexin V-FITC/propidium iodide based flow cytometry (1%); format: functional; procedure, shortened: as §3
MGC-803 [34] = assay: Induction of mitochondrial membrane potential loss in human MGC803 cells assessed as collapse of the mitochondrial membrane potential at 8 uM after 48 hrs by JC-1 staining based flow cytometry (reference value: 4.1%); format: functional; procedure, shortened: as §5
MGC-803 [35] = assay: Induction of apoptosis in human MGC803 cells assessed as increase in DR4 expression after 48 hrs by Western blot analysis; format: functional, cell-based; procedure, shortened: as §4
MGC-803 [36] = assay: Induction of apoptosis in human MGC803 cells assessed as late apoptotic cells at 6 uM after 48 hrs Annexin V-FITC/propidium iodide based flow cytometry (1%); format: functional; procedure, shortened: as §3
MGC-803 [37] = assay: Cell cycle arrest in human MGC803 cells assessed as accumulation at S phase at 8 uM after 48 hrs by propidium iodide-staining based flow cytometry (25.56%); format: functional; procedure, shortened: as §2
MGC-803 [38] = assay: Induction of mitochondrial membrane potential loss in human MGC803 cells assessed as collapse of the mitochondrial membrane potential at 10 uM after 48 hrs by JC-1 staining based flow cytometry (reference value: 4.1%); format: functional; procedure, shortened: as §5

IC50 (PC-3): 57.8 µM | IC50 (MGC-803 [1]): > 100 µM
SMILES: O=c1cc(OCCCn2cc(CSc3nnc(-c4ccccc4)c(-c4ccccc4)n3)nn2)c2ccccc2o1
IC50 (ECa-109 cell line): > 100 µM

IC50 (PC-3): 14.7 µM | IC50 (MGC-803 [1]): 13.2 µM
SMILES: Clc1ccc(Cn2cc(CSc3nnc(-c4ccccc4)c(-c4ccccc4)n3)nn2)cc1
IC50 (ECa-109 cell line): 24.2 µM

IC50 (PC-3): > 100 µM | IC50 (MGC-803 [1]): > 100 µM
SMILES: CC(=O)CSc1nnc(-c2ccccc2)c(-c2ccccc2)n1
IC50 (ECa-109 cell line): > 100 µM

IC50 (PC-3): 10.6 µM | IC50 (MGC-803 [1]): 7.59 µM
SMILES: Fc1ccc(Cn2cc(CSc3nnc(-c4ccccc4)c(-c4ccccc4)n3)nn2)cc1
Activity (MGC-803 [2]): Dose-dependent effect | IC50 (ECa-109 cell line): 19.1 µM | Activity (MGC-803 [3]): 0.2% | Activity (MGC-803 [4]): 26.75% | Activity (MGC-803 [5]): Dose-dependent effect | Activity (MGC-803 [6]): 5.2% | Activity (MGC-803 [7]): Active | Activity (MGC-803 [8]): Active | Activity (MGC-803 [9]): Dose-dependent effect | Activity (MGC-803 [10]): 7% | Activity (MGC-803 [11]): Active | Activity (MGC-803 [12]): 30.03% | Activity (MGC-803 [13]): 41.49% | viability at 6 µM (MGC-803 [14]): 88.7% | IC50 (GES1): 31.7 µM | Activity (MGC-803 [15]): 0.2% | Activity (MGC-803 [16]): 16.9% | Activity (MGC-803 [17]): 27.5% | Activity (MGC-803 [18]): 34.39% | Activity (MGC-803 [19]): Dose-dependent effect | Activity (MGC-803 [20]): Active | Activity (MGC-803 [21]): 8.2% | Activity (MGC-803 [22]): Active | Activity (MGC-803 [23]): Dose-dependent effect | Activity (MGC-803 [24]): 0.1% | viability at 8 µM (MGC-803 [25]): 75.9% | Activity (MGC-803 [26]): Dose-dependent effect | viability at 10 µM (MGC-803 [27]): 45.1% | Activity (MGC-803 [28]): Active | Activity (MGC-803 [29]): 25.11% | Activity (MGC-803 [30]): Active | inhibition (MGC-803 [31]): Dose-dependent effect | Activity (MGC-803 [32]): Dose-dependent effect | Activity (MGC-803 [33]): 27.3% | Activity (MGC-803 [34]): 17% | Activity (MGC-803 [35]): Dose-dependent effect | Activity (MGC-803 [36]): 2.9% | Activity (MGC-803 [37]): 25.87% | Activity (MGC-803 [38]): 42.9%

IC50 (PC-3): 22 µM | IC50 (MGC-803 [1]): > 100 µM
SMILES: Brc1ccc(Cn2cc(CSc3nnc(-c4ccccc4)c(-c4ccccc4)n3)nn2)cc1
IC50 (ECa-109 cell line): > 100 µM

IC50 (PC-3): > 100 µM | IC50 (MGC-803 [1]): > 100 µM
SMILES: NS(=O)(=O)c1ccc(-n2cc(CSc3nnc(-c4ccccc4)c(-c4ccccc4)n3)nn2)cc1
IC50 (ECa-109 cell line): > 100 µM

IC50 (PC-3): > 100 µM | IC50 (MGC-803 [1]): > 100 µM
SMILES: c1ccc(-c2nnc(SCc3cn(Cc4ccc5ccccc5c4)nn3)nc2-c2ccccc2)cc1
IC50 (ECa-109 cell line): > 100 µM

IC50 (PC-3): 10.2 µM | IC50 (MGC-803 [1]): > 100 µM
SMILES: COc1ccc(-c2coc3cc(OCCCn4cc(CSc5nnc(-c6ccccc6)c(-c6ccccc6)n5)nn4)ccc3c2=O)cc1
IC50 (ECa-109 cell line): > 100 µM
